Source: PubChem
SF-1 act: activates the human nuclear receptor SF-1. Q13285. CHO-K1 Gal4-SF-1 LBD luciferase reporter; % increase over DMSO SF-1-specific signal. activation, % at 10 µM. hit rate 1.9% among 65,000. AID 522;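 active = activation above the mean activation of all tested compounds plus 3 SD, cut at about 50% in these data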
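Material: Transient Gal4-SF-1 LBD reporter, CHO-K1 | Input: 4,000 cells/well | Dosing: One dose, 10 µM compound, 1% DMSO | Incubation: 20 h compound treatment, 37 °C | Detection: SteadyLite luciferase luminescence | Evaluation: Percent activation relative to DMSO median and mock-transfected background | Benchmarks: DMSO-treated SF-1-transfected cells as negative, DMSO-treated mock-transfected cells lacking SF-1 as background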
RORA act: activates the human nuclear receptor RORA. P35398. CHO-K1 Gal4-RORA LBD luciferase reporter, luminescence; percent increase over mock-subtracted basal signal. activation, % at 10 µM. hit rate 1.5% among 65,000;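 active = activation above the mean of all tested compounds plus 3 SD, cut at about 49% in these data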
M1 agonist: M1 muscarinic receptor agonism | CHO-M1 cells, Fluo-4 calcium fluorescence, agonist mode; stronger effect = higher value | hit rate 3% among 64,000 | B-score at 10 µM;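 active = fluorescence rise, raw or as B-score row- and column-corrected plate score, outside the 99.7% band of its plate's samples, either direction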
mHtt clearance: compounds clearing mutant huntingtin protein. inhibition, % at 1.5 µM. HeLa Exon1htt(103Q)mCFP, aggregate imaging; zero = plate's median compound well. hit rate 0.42% among 47,000;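 active = inhibition of aggregate fluorescence above about 70%, also judged a hit by eye on the cell image, limit read from the data, passing the limit was not always enough; inconclusive = no rule stated for this call; inactive = not judged a hit on image review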;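 note: cells exposed to compound for three days before fixation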
M1 antag: blocks the rat M1 muscarinic receptor response to acetylcholine; P08482; AID 628; hit rate 3.4% among 64,000; CHO-M1 cells, Fluo-4 calcium, ACh EC80 antagonist mode; stronger effect = lower value; B-score at 10 µM;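 active = calcium fluorescence response, raw or row-and-column corrected B-score, differing from the plate sample mean either way at a set confidence level, mostly lower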
Target sequence (P08482 whole entry, looked up): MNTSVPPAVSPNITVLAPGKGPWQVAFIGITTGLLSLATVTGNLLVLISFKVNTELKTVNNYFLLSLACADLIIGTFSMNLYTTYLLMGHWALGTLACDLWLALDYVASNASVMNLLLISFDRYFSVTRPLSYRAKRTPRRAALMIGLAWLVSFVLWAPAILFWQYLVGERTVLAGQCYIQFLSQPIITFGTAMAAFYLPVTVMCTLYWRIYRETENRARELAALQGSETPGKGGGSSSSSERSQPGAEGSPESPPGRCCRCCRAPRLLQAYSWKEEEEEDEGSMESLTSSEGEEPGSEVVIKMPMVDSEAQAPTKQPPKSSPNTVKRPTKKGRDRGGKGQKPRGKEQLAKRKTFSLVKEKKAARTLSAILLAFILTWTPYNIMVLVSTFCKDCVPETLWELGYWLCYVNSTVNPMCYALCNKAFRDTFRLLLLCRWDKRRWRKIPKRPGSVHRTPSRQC
D1 allo mod: D1 dopamine receptor (human) allosteric modulation | P21728 | HEK293 D1, CRE-luciferase, dopamine EC30 potentiation; actives deviate in either direction | B-score at 10 µM | hit rate 5.9% among 58,000 | AID 641;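 active = luminescence count or its row- and column-corrected plate score outside the 99.7% band of the plate's sample wells, on either side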
M1 ag confirm: rat M1 muscarinic agonism, confirmation. shares compounds with M1 agonist. CHO-M1 cells, Fluo-4 calcium fluorescence, agonist mode; actives lie on both sides. fluorescence change (max-min) at 10 µM. hit rate 19% among 1,700;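 active = fluorescence change differs from the solvent-only DMSO control mean at a set confidence level in both duplicate runs; inconclusive = differs from solvent-only control mean in just one of two runs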;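 note: an EC20 dose of acetylcholine follows compound addition during the same imaging run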
M4 agonist ctr: counter-screen for M1 agonists: activity at rat M4 receptor; shares compounds with M1 agonist; CHO M4/Gqi5 cells, Fluo-4 calcium fluorescence, agonist mode; actives lie on both sides; fluorescence change (max-min) at 10 µM; hit rate 9% among 1,700; AID 1741;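 active = fluorescence change differing from the plate's solvent-only control wells at 99.7% confidence in both duplicates, whether higher or lower; inconclusive = differs from solvent controls in only one of two duplicates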
M1 antag confirm: confirmation of rat M1 muscarinic receptor antagonists; calcium response (max-min fluorescence) at 10 µM; CHO-M1 cells, Fluo-4 calcium, ACh EC80 antagonism; stronger effect = lower value; AID 677; shares compounds with M1 antag; hit rate 43% among 1,700;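 active = calcium response below the same-plate mean of wells given acetylcholine alone at its 80%-effect dose, minus 3 SD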
mGluR4 antag: acts on human mGluR4 in M1 antagonist selectivity test | hit rate 0.9% among 1,700 | CHO-mGluR4 calcium flux, Fluo-4 fluorescence, glutamate EC80; stronger effect = lower value | shares compounds with M1 antag | fluorescence response (max-min) at 10 µM;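 active = fluorescence response below the plate's average for near-maximal glutamate wells, less 3 SD of those wells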;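 note: raw unnormalized fluorescence span taken in the window right after glutamate addition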
Each line names hits and unclear results; the compound was inactive in the other large screens (follow-up assays come after a bar, where shown). A selection: hits, their analogues and other compounds. The true share with any hit is near 11%.

CCOC(=O)N1C(=O)c2cc(OC)ccc2S1(=O)=O	M1 agonist 3.19 | M1 ag confirm inconclusive | M4 agonist ctr inconclusive
CCc1nnc(NC(=O)c2ccc(N3C(=O)CCC3=O)cc2)s1	M1 agonist -2.5, M1 antag -3.1 (no result: mHtt clearance) | M1 ag confirm inconclusive | M4 agonist ctr inactive | M1 antag confirm inactive | mGluR4 antag inactive
COCCNC(=O)c1ccccc1NC(=O)c1ccc(OC)c(OC)c1	M1 agonist 31 (no result: mHtt clearance) | M1 ag confirm -31 | M4 agonist ctr -94
COc1ccc(C(=O)Nc2ccccc2C(=O)NCc2ccco2)cc1OC	M1 agonist 6.6 (no result: mHtt clearance, D1 allo mod) | M1 ag confirm inactive | M4 agonist ctr inactive
CCOc1ccccc1NC(=O)CC1Nc2cc(C)c(C)cc2NC1=O (configuration not stated)	M1 agonist -2.3, M1 antag -2.6 | M1 ag confirm inactive | M4 agonist ctr inactive | M1 antag confirm inactive | mGluR4 antag inactive
CC(C)NC(=O)c1ccc2c(c1)N(CC(=O)N1CCOCC1)C(=O)C(C)(C)O2	none
COc1cccc(NC(=O)c2ccccc2-c2nc(-c3ccccc3)no2)c1	none (no result: mHtt clearance)
O=C(O)C1CCCCC1C(=O)N1CC=C(c2ccccc2)CC1 (configuration not stated)	none
COc1ccc(OC)c(S(=O)(=O)N2CCC(C(=O)Nc3cccc(C(F)(F)F)c3)CC2)c1	M1 agonist 4.39 (no result: mHtt clearance) | M1 ag confirm inactive | M4 agonist ctr inactive
CC1CCCCN1CCNC(=O)c1cc2c(=O)n(C)c3ccccc3c2n1C (configuration not stated)	M1 agonist -2.73, M1 antag -4.17 | M1 ag confirm inactive | M4 agonist ctr inactive | M1 antag confirm 419 | mGluR4 antag inactive
COc1ccccc1OCCC(=O)OCC(=O)Nc1ncc(Cl)cc1Cl	none (no result: mHtt clearance)
CCOc1ccc(C2C(C#N)=C(N)Oc3n[nH]c(C)c32)cc1OC(=O)C1CC1 (configuration not stated)	M1 agonist 4.64 (no result: mHtt clearance) | M1 ag confirm inactive | M4 agonist ctr inactive
CCOC(=O)c1ccccc1NS(=O)(=O)c1ccc(S(=O)(=O)N2CCCC2)cc1	none (no result: mHtt clearance)
CCCCn1c(-c2cccs2)nc2nc3ccccc3nc21	none (no result: SF-1 act, RORA act, M1 agonist, M1 antag, D1 allo mod)
Cc1ccc(CSc2nc3c(c(=O)[nH]2)CCC3)cc1	M1 agonist 2.32 (no result: SF-1 act, RORA act, mHtt clearance) | M1 ag confirm inactive | M4 agonist ctr inactive
COc1cc(NC(=O)c2ccco2)c(OC)cc1NC(=O)c1cc(OC)c(OC)c(OC)c1	M1 agonist 10.5 (no result: mHtt clearance) | M1 ag confirm -31.6 | M4 agonist ctr inactive
COc1ccc(N2C(=O)CC(Sc3nc(C)c4c(n3)CCCC4)C2=O)cc1 (configuration not stated)	M1 agonist 2.2 | M1 ag confirm inactive | M4 agonist ctr inactive
COc1ccc(NC(C)=O)cc1NC(=O)CCn1c(=O)sc2ccccc21	none (no result: mHtt clearance)
COc1cc2[nH]c(=O)n(CCCCCC(=O)N3CCN(c4ccccn4)CC3)c(=O)c2cc1OC	M1 agonist 7.2 (no result: mHtt clearance) | M1 ag confirm inactive | M4 agonist ctr inactive
CC(C)Cn1c(CN2C(=O)c3ccccc3C2=O)nc2ccccc2c1=O	none (no result: mHtt clearance)
Cc1ccc(S(=O)(=O)NC(CC(=O)O)c2ccccc2)c(C)c1 (configuration not stated)	none
CCC(CC)C(=O)Nc1c2c(nn1-c1ccc(OC)cc1)CS(=O)C2 (configuration not stated)	M1 agonist -2.45, M1 antag -3.28 | M1 ag confirm inconclusive | M4 agonist ctr inactive | M1 antag confirm inactive | mGluR4 antag inactive
C=CCc1ccccc1OCC(O)CNC(C)C (configuration not stated)	none (no result: mHtt clearance)
COc1ccc2c(=O)c(C(=O)NCCc3ccc(OC)c(OC)c3)c[nH]c2c1	M1 agonist 4.89 | M1 ag confirm inconclusive | M4 agonist ctr inconclusive
O=C1CC(=C2c3ccccc3-c3ccccc32)C(=O)N1CCN1CCN(c2cccc(Cl)c2)CC1	none (no result: SF-1 act, RORA act, M1 agonist, M1 antag, D1 allo mod)
Nc1c(C(=O)Nc2ccccc2)sc2nc(-c3ccco3)ccc12	M1 agonist 2.81 (no result: mHtt clearance) | M1 ag confirm inconclusive | M4 agonist ctr inactive
COc1ccc(NC(=O)c2ccccc2NC(=O)c2ccco2)c(OC)c1	M1 agonist 7.72 (no result: mHtt clearance) | M1 ag confirm inconclusive | M4 agonist ctr inactive
CN(C)S(=O)(=O)c1ccc(C(=O)NCc2ccccc2)cc1	none (no result: mHtt clearance)
CCOc1ccc(N2CC(C(=O)Nc3ncccc3C)CC2=O)cc1 (configuration not stated)	none
CCS(=O)(=O)N1CCCC(C(=O)NCCc2ccccc2)C1 (configuration not stated)	none (no result: SF-1 act, RORA act, M1 agonist, M1 antag, D1 allo mod)
CCOC(=O)c1ccc(NC(=O)N2CCN(CCc3ccccc3)CC2)cc1	M1 agonist -2.4, M1 antag -2.21 (no result: mHtt clearance) | M1 ag confirm inactive | M4 agonist ctr inactive | M1 antag confirm inactive | mGluR4 antag inactive
C[C@@H]1C[C@H](Nc2ccccc2)c2ccccc2N1C(=O)c1cccnc1	none (no result: D1 allo mod)
O=C(NCC(=O)N(Cc1cccs1)C(C(=O)NC1CCCC1)c1ccco1)c1cccs1 (configuration not stated)	M1 agonist 3.2 (no result: mHtt clearance) | M1 ag confirm inactive | M4 agonist ctr inconclusive
CCc1ccccc1NS(=O)(=O)c1cc(C)ccc1OC	none
CCn1c(SCC(=O)Nc2ccc3c(c2)OCO3)nc2c1c(=O)n(C)c(=O)n2C	none (no result: mHtt clearance)
COc1cccc(C(c2nnnn2Cc2ccccc2)N2CCN(C3CCCC3)CC2)c1OC (configuration not stated)	M1 agonist 2.85, M1 antag -1.73, D1 allo mod -3.55 | M1 ag confirm inactive | M4 agonist ctr inactive
Nn1c(SCC(=O)N2CCN(S(=O)(=O)c3ccc(Cl)cc3)CC2)nnc1-c1cccs1	none (no result: SF-1 act, RORA act, M1 agonist, M1 antag, D1 allo mod)
CCc1nc2ccccc2c(NC(=O)CN2CCC(C)CC2)c1C	none (no result: mHtt clearance)
CCCC(=O)c1ccc(N2CCN(C(=O)c3ccccc3)CC2)c(F)c1	M1 agonist 4.1 | M1 ag confirm inactive | M4 agonist ctr inactive
CCOC(=O)C(CC)Sc1nc2c(c(=O)[nH]c(=O)n2C)n1CCc1ccccc1 (configuration not stated)	none
COCCOC(=O)C1=C(C)NC(=O)NC1c1ccc(OC(=O)c2ccco2)c(OC)c1 (configuration not stated)	M1 agonist 6.75 (no result: D1 allo mod) | M1 ag confirm inactive | M4 agonist ctr inactive
CCOC(=O)N1CCN(C(=O)CSCc2nc(-c3ccccc3C)oc2C)CC1	none
O=S1(=O)CCC(SCc2nc3sccn3c2Br)C1 (configuration not stated)	none (no result: mHtt clearance)
CCCCOC(=O)Cn1c(=O)c2c(nc(Br)n2Cc2ccccc2)n(C)c1=O	M1 agonist 7.5 (no result: mHtt clearance) | M1 ag confirm inactive | M4 agonist ctr inactive
CCCc1c(O)nc(SCCN(CC)CC)n(C(=O)c2ccccc2)c1=O	none (no result: mHtt clearance)
COc1ccccc1N1CCN(CC(O)COc2cccc3ccccc23)CC1 (configuration not stated)	none (no result: mHtt clearance)
